Source: PubChem
Hits are enriched below; roughly 2.7% of the tested compounds scored in any of these assays.
FGF22 binding-1 = binders of human FGF22 protein, primary screen, FGF22 synaptogenesis inhibitor project, biophysical, thermal shift, single point; Fibroblast growth factor 22 (Homo sapiens), Q9HCT0; recombinant FGF22 thermal shift, SYPRO orange fluorescence; percent of sucrose octasulfate shift, DMSO zero; activity (Tm shift, normalised), % at 9.99 µM; 340,000 compounds, 1.5% hits; AID 651658, 2012;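 active = mean Tm shift, scaled 0 neutral to 100 positive control, at about 1.3% or above, every replicate too, limit read from the data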
CFTR F508del cor = F508del CFTR correction, initial screen, CFBE line, single point; 350,000 compounds, 0.36% hits; AID 720511, 2013; activity (quench increase), % at 7.58 µM; CFBE cells, YFP halide quenching; stimulated with forskolin plus potentiator P3; % fluorescence drop versus neutral controls;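 active = mean added fluorescence quench of at least 8% versus neutral control, with both replicates also reaching 8%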;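 note: cells transiently co-express mutant CFTR-F508del with the halide-sensitive YFP; corrector assay measuring rescue of mutant channel to the surface after 24 h compound exposure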
HIV Env fusion = inhibitors of HIV-1 Env-driven cell-cell fusion, primary screen, HeLa-JRFL effector, CEM21 target cells, luciferase; inhibition, % at 12.3 µM; 360,000 compounds, 1.1% hits;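 active = mean replicate inhibition score of at least 50 and every replicate individually at or above 50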;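 note: 0% = plate neutral controls and 100% = maraviroc near 300 nM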
S100A4 inh HTS = inhibitors of S100A4-myosin IIA peptide binding, primary screen, biochemical, fluorescence polarization, TAMRA-MyoIIA peptide; 360,000 compounds, 0.14% hits; Protein S100-A4 (Homo sapiens), P26447; AID 652163, 2013; inhibition, % at 10.7 µM;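 active = mean inhibition of at least 70% across replicates, with every replicate also reaching that level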
Target sequence (P26447 whole entry, looked up): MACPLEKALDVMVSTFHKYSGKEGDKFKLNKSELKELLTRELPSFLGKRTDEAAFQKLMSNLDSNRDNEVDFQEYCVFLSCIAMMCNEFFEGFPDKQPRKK
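Test system – S100A4 monomer (human) · Compound – single-point compound testing · Schedule – 5 min incubation before reading · Probe or stimulus – TAMRA-labelled myosin IIA heavy-chain peptide probe, 5 nM · Benchmarks – neutral control DMSO, positive control TFP · Medium – Calcium-containing HEPES buffer, pH 7.2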
E-selectin induc = E-selectin induction in HUVECs, primary screen, imaging, HUVEC, immunofluorescence imaging, single point; normalized: neutral wells 0, TNF-alpha wells 100; activation, % at 7.58 µM; 260,000 compounds, 0.37% hits; AID 686992, 2013;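 active = mean E-selectin-positive cell signal at least 10% of the positive control, reached in at least 60% of replicates, without over 20% cell loss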
Target sequence (P16581 whole entry, looked up): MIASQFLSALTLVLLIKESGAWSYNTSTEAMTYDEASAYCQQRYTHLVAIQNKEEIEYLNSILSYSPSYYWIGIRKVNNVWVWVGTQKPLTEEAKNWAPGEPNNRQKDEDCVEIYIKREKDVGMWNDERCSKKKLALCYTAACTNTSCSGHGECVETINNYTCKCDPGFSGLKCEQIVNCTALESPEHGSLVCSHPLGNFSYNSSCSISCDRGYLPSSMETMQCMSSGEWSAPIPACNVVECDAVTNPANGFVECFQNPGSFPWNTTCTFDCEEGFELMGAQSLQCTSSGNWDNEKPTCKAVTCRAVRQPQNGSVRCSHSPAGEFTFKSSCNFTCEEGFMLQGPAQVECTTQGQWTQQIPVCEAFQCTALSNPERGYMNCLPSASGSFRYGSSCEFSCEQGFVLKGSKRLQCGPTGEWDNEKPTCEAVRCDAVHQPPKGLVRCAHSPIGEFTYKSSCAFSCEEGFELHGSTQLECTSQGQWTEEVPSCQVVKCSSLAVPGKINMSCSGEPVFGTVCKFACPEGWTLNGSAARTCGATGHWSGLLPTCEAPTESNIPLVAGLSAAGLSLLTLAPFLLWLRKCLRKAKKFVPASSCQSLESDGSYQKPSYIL
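Read-out: % PE-positive cells | Test system: HUVEC | Doses: One compound dose added by pin transfer | Buffer or medium: EGM-2 over gelatin coat | Signal: Immunofluorescence imaging | Benchmarks: TNF-alpha, DMSO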
FGF22 binding-2 = binders of human FGF22 protein, dose response, FGF22 synaptogenesis inhibitor project, biophysical, thermal shift, cherry-pick retest; AID 720646, 2013; thermal shift activity, °C (ΔTm) at 38 µM; 1,000 compounds, 2% hits; shares compounds with FGF22 binding-1; recombinant FGF22 thermal shift, SYPRO orange fluorescence;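 active = fitted rise in melting shift crosses a set limit at or below the top valid dose tested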
TSA no protein = compound-only thermal shift signal without protein, dose response, artefact control for FGF22 binder project, biochemical, cherry-picked samples, RT-PCR instrument; 1,000 compounds, 2% hits; compound-only SYPRO orange thermal shift counter-screen, no protein; shares compounds with FGF22 binding-1; AC50, µM (doses to about 38 µM);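 active = rising signal whose fitted curve reaches the 0.54 level within the top valid dose, showing a melting point, actives reach about 13 µM in these data; inactive = the rest, including activity in the opposite direction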; note: value is where the raw curve crosses a fixed level and not half-maximal
Numbers without * were called inactive; i = inactive; nt = no result given; ! = a repeat was not active; [ ] = another dose, or the depositor's remark.

SMILES	FGF22 binding-1	CFTR F508del cor	HIV Env fusion	S100A4 inh HTS	E-selectin induc	FGF22 binding-2	TSA no protein
Cc1cccc(-c2ccc([C@@H]3[C@@H](CO)N4C(=O)CN(C(=O)NC5CCCCC5)C[C@@H]34)cc2)c1	nt	2.1	nt	-19.1	0.3	nt	nt
Cc1noc(C)c1NC(=O)Nc1cccc2c1O[C@@H](CN(C)Cc1ccc(-c3ccccc3)cc1)[C@H](C)CN([C@@H](C)CO)C2=O	0.0	0.0	nt	-33.4	0.3	nt	nt
O=C1[C@H]2[C@@H](c3ccc(Cl)cc3)N3C(=O)N(c4cccc(Cl)c4)C(=O)[C@@]3(Cc3ccc(Cl)cc3)[C@H]2C(=O)N1C1CCCCC1	0.2	0.8	-1.0	4.1	0.1	nt	nt
N#C[C@H]1[C@H](c2ccccc2C2=CCCCC2)[C@@H](CO)N1S(=O)(=O)c1cccc(F)c1	nt	-1.3	nt	13.2	0.1	nt	nt
CC(=O)c1sc(NC(=O)c2cc(=O)c3ccccc3o2)nc1C	5.1*	-1.0	-0.8	-8.7	nt	-0.077	i
O=C(C1CC1)N1[C@H](CO)[C@H]2c3ccccc3N(S(=O)(=O)c3ccccc3)C[C@H]21	2.0*	-2.0	nt	1.6	0.2	0.009	i
C[C@@H]1CN([C@@H](C)CO)C(=O)c2cc(NC(=O)Nc3ccc(C(F)(F)F)cc3)ccc2O[C@@H](C)CCCCO[C@@H]1CN(C)C(=O)NC1CCCCC1	0.2	3.5	-45.9[16.7 µM]	-13.2	0.5	nt	nt
C/C=C/c1ccc2c(c1)O[C@@H](CN(C)C(=O)Nc1ccc(F)cc1)[C@@H](C)CN([C@H](C)CO)S2(=O)=O	nt	0.1	-8.9[16.7 µM]	3.6	-0.1	-0.092	i
C[C@H](CO)N1C[C@H](C)[C@@H](CN(C)Cc2ccc(C(F)(F)F)cc2)Oc2ccc(NS(C)(=O)=O)cc2C1=O	0.8	5.3	27.9[16.7 µM]	-1.0	-4.8	nt	nt
CCN(CC)c1ccc(/C=N/NC(=O)Cc2ccc(OC)c(OC)c2)cc1	0.0	1.4	9.2	1.4	35.8*	nt	nt
CCC(=O)Nc1ccc2c(c1)C(=O)N(C)C[C@H](OC)[C@H](C)CN(Cc1ccccn1)[C@@H](C)CO2	-0.2	1.3	-7.1[16.7 µM]	-2.5	0.1	nt	nt
Nc1nc(Cl)nc2c1ncn2C1OCC(O)C(O)C1O (stereo not given)	0.0	3.6	0.9	-0.9	-0.1	nt	nt
COc1ccc(Cc2nnc(NS(=O)(=O)c3ccccc3)s2)cc1	26.2*	-0.8	-8.6	-1.2	2.7	0.06	i
COc1ccc(CN(C)C[C@@H]2Oc3ccc(NC(=O)Cc4ccccc4)cc3CC(=O)N([C@H](C)CO)C[C@@H]2C)cc1	0.2	3.4	23.0[16.7 µM]	-5.5	0.0	nt	nt
C/C(=N\NC(=O)c1cccc(S(=O)(=O)N2CCOCC2)c1)c1ccc(OC(F)F)cc1	1.6*	1.2	8.1	-0.3	0.1	0.04	i
CO[C@@H]1CN(C)C(=O)c2cc(NC(C)=O)ccc2OC[C@H](C)N(Cc2cc(F)ccc2F)C[C@@H]1C	-0.3	3.8	16.5[16.7 µM]	-1.2	0.0	nt	nt
CO[C@H](CN(C)S(=O)(=O)c1ccc(F)cc1)[C@@H](C)CN([C@H](C)CO)S(=O)(=O)c1cccc(Cl)c1	0.2	-1.0	nt	-2.9	0.0	nt	nt
COc1ccc(-c2cccc(NS(=O)(=O)c3ccccc3[N+](=O)[O-])c2)nn1	-0.4	0.3	-2.2	-3.4	-2.2	nt	nt
CCC(=O)Nc1nc(C)c(-c2csc(Nc3ccccn3)n2)s1	1.6*	4.8	15.4	-30.7	12.7	nt	i
O=C(CCN1CCCCC1)N[C@@H]1CC[C@H](CCNS(=O)(=O)c2ccc(F)cc2)O[C@H]1CO	1.7*	3.1	1.2[16.7 µM]	4.6	1.3	-0.187	i
COc1ccccc1CNC(=O)C[C@@H]1C[C@@H]2c3cc(NS(C)(=O)=O)ccc3O[C@@H]2[C@H](CO)O1	0.1	-1.7	-12.7[16.7 µM]	6.2	0.4	nt	nt
CCC/C(=C1/c2ccccc2C(=O)N1c1ccccc1)c1ccc2c(c1)OCO2	0.1	-3.1	-81.2	-4.0	nt	nt	nt
CO[C@H](CN(C)C(=O)c1cnccn1)[C@H](C)CN([C@H](C)CO)S(=O)(=O)c1ccc(C)cc1	-0.1	-1.2	nt	7.1	0.0	nt	nt
C[C@@H]1CN([C@@H](C)CO)C(=O)c2cc(NS(C)(=O)=O)ccc2O[C@@H]1CN(C)Cc1ccc2c(c1)OCO2	1.9*	2.1	-16.1[16.7 µM]	-3.8	0.1	-0.115	i
COc1ccccc1C(=O)NC(=O)CSc1nncn1C	-0.2	0.8	-0.1	0.5	0.1	nt	nt
SMILES	FGF22 binding-1	CFTR F508del cor	HIV Env fusion	S100A4 inh HTS	E-selectin induc	FGF22 binding-2	TSA no protein
CC(=O)Nc1cc(-c2ccccc2Cl)cn2c(-c3ccc(S(C)(=O)=O)cc3)cnc12	1.7*	-2.8	9.3	1.8	-0.2	-0.006	i
CC(C)c1ccc(CN2CCN(S(=O)(=O)c3ccc(Cl)s3)CC2)cc1	0.1	29.9*	24.2	9.0	0.0	nt	nt
COC(=O)c1c(NC(=O)CN2CCC3(O)CCCCC3C2c2ccccc2OC)sc(C)c1C (stereo not given)	0.0	nt	27.5	5.7	0.0	nt	nt
COc1ccc2c3c(n(C)c2c1)[C@@H](CO)N(C(=O)C1CC1)CC31CCN(C)CC1	0.1	-1.5	-0.6[16.7 µM]	2.1	0.2	nt	nt
O=[N+]([O-])c1ccc(C[n+]2ccc(Cc3ccccc3)cc2)cc1	0.3	3.2	-160.4	-2.7	nt	nt	nt
Cc1ccc(NC(=O)C2CCCN2C(=O)Oc2ccccc2)c(C)c1 (stereo not given)	2.2*	-0.7	-30.2	-1.0	1.5	-0.007	i
C=C[C@@H](C)N(Cc1ccc(OC)cc1)S(=O)(=O)N(Cc1ccccc1)[C@H](C=C)C(C)C	-0.1	2.0	88.9*	-0.2	-0.2	nt	nt
CO[C@H]1CN(C)C(=O)c2cc(NC(=O)c3cccc(F)c3)ccc2OC[C@@H](C)N(C(C)=O)C[C@H]1C	nt	-2.1	nt	nt	-0.2	nt	nt
